Experimental data as given in publication PMC11830134 (BioImpacts : BI, 2023).
Where “and” joins values, the source holds several entries; their conditions need not be identical. Equal entries are not always repeated.

Columns and labels:
[1] = Ex-vivo skin permeation, Franz diffusion cells; assay type: in vitro ADME, Sprague-Dawley rats; conditions: for Residual drug in the donor phase / Flux / Permeated drug through the skin: rat skin, mean ± SD, n=3; for Residual drug in the donor phase: after 48h; for Flux / Permeated drug through the skin: saturated solution donor; for Flux: 37 °C; for Flux / Unrecovered/ trapped drug: 48h; for Permeated drug through the skin: over 48h; for Unrecovered/ trapped drug: total applied minus permeated and donor-recovered amounts
In short: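 Full-thickness abdominal skin from ~8-week male Sprague-Dawley rats (220-250 g), taken after isoflurane anaesthesia, mounted in upright Franz cells (2.0 cm2). Donor: peptide at saturated solubility, set from predicted logS. Receptor: 5 mL 10% (v/v) hydroethanolic solution, 37±0.5 °C, 300 rpm, 48 h. 1 mL sampled at 1-48 h with replacement, stored -20 °C, quantified by ESI-MS flow injection. Flux from permeated amount versus time.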

[2] = Short-term stability of aqueous solutions; assay type: physicochemical; conditions: aqueous solutions at −20, 4, 25 and 37 °C, compared with fresh samples
In short: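 Test peptide aqueous solutions at set concentrations, held at −20, 4, 25 and 37 °C for 72 h. Then quantified by ESI triple-quad MS in flow-injection mode (direct infusion from autosampler). Expressed relative to fresh samples of the same initial concentration.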

[3] = Surface tension and critical micelle concentration, Du Noüy ring method; assay type: physicochemical; conditions: aqueous, 25±0.5 °C; mean ± SD, n=3
In short: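 Aqueous solutions freshly made at twice the predicted solubility as starting concentration. Du Noüy platinum ring force tensiometer, 25±0.5 °C; ring fully immersed, then slowly lifted, and force at detachment converted to surface tension. Static-zone surface tension compared with deionized water. Triplicate measurements.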

[4] = cited from earlier work
[5] = equilibrium zone, water; cited from earlier work
[6] = cited from earlier work; remark: listed apart in the source

Compound | Residual drug in the donor phase [1] | Flux [1] | Permeated drug through the skin [1] | Unrecovered/ trapped drug [1] | stability range in the aqueous medium after 72 hours [2] | CMC [3] | accumulation in the epidermis [4] | experimental surface tension [5] | logP [6]
CCCCCCCCCC(=O)N[C@@H](CCCCN)C(=O)N[C@H](C(=O)O)[C@@H](C)O [Compound C10-KT] | 55.23±3.377% | 0.032±0.009 µg/cm^2 /h | 2.3% and 2.314±1.087% | ≈42% | 96.6-103.7% | 42.24 ± 0.06 mg/L | – | – | –
CCCCCCCCCCCCCCCC(=O)N[C@@H](CCCCN)C(=O)N[C@H](C(=O)O)[C@@H](C)O [Compound C16-KT, reference compound] | 4.197±1.308% | 0.001±0.000 µg/cm^2 /h | 2.6% and 2.628±0.368% | ≈93% | 93.2-104.2% | 1.89 ± 0.44 mg/L | – | – | –
C[C@@H](O)[C@H](NC(=O)[C@@H](N)CCCCN)C(=O)O [KT, lysine-threonine, reference compound] | 97.7% and 97.73±1.688% | 0.003±0.000 µg/cm^2 /h | 0.004% and 0.004±0.001% | – | 99.7-100.3% | – | – | – | –
Pal-KTTKS | – | – | – | – | – | – | 48% | 50.3±0.40 mN/m | 3.72
lysine-threonine-threonine-lysine-serine [KTTKS] | – | – | – | – | – | – | – | 69.00±2.7 mN/m | -3.54

Second part, led by results:

Residual drug in the donor phase [1] | Flux [1] | Permeated drug through the skin [1] | Unrecovered/ trapped drug [1] | stability range in the aqueous medium after 72 hours [2] | CMC [3] | Compound | accumulation in the epidermis [4] | experimental surface tension [5] | logP [6]
21.29±3.851% | 1.084±0.085 µg/cm^2 /h | 33.2% and 33.24±9.562% | ≈ 34% | 98.9-101.6% | 194.95 ± 0.05 mg/L | CCCCCCCC(=O)N[C@@H](CCCCN)C(=O)N[C@H](C(=O)O)[C@@H](C)O [Compound C8-KT] | – | – | –
21.49±7.454% | 0.016±0.006 µg/cm^2 /h | 0.5% and 0.499±0.070% | ≈78% | 96.2-101.8% | 15.31 ± 0.05 mg/L | CCCCCCCCCCCC(=O)N[C@@H](CCCCN)C(=O)N[C@H](C(=O)O)[C@@H](C)O [Compound C12-KT] | – | – | –
